# Assay results reported in ChEMBL document CHEMBL1221279, “Synthesis, biological evaluation, and structure-activity relationship study of novel cytotoxic aza-caffeic acid derivatives” (Bioorg Med Chem, 2010).
# Tested on: PC-3
# Test: Cytotoxicity against human PC3 cells after 72 hrs by MTT assay
# Format: functional, cell-based
# Conditions: PC-3, 72 h
# Summary of the method: (§1)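 Cells grown in MEM with 10% fetal calf serum, penicillin and streptomycin at 37 °C, 5% CO2. Exponentially growing cells seeded in quadruplicate at 5 × 10³ per well and left 24 h before compounds (DMSO stocks) were added. After 72 h exposure, MTT added for 4 h at 37 °C, formazan dissolved in DMSO, read at 570 nm. IC50 read graphically from dose–response curves.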
row,Structure (SMILES),IC50 [µM]
1,COc1ccc(/C=C/C(=O)NCCN2CCOCC2)cc1OC,> 200
2,COc1ccc(NC(=O)COC(=O)/C=C/c2cc(OC)c(OCc3ccc(Cl)c(Cl)c3)c(OC)c2)cc1,> 200
3,O=C(/C=C/c1ccc(O)c(O)c1)NCCN1CCOCC1,> 200
4,O=C(/C=C/c1ccc(O)c(O)c1)OCCc1ccccc1 [CAFFEIC ACID PHENETHYL ESTER],91
5,COc1ccc(NC(=O)COC(=O)/C=C/c2ccc(O)c(O)c2)cc1,172
6,COCOc1ccc(/C=C/C(=O)NCCc2c[nH]c3ccccc23)cc1OCOC,157

# Tested on: HeLa
# Test: Cytotoxicity against human HeLa cells after 72 hrs by MTT assay
# Format: functional, cell-based
# Conditions: not given
# Summary of the method: as §1
row,Structure (SMILES),IC50 [µM]
1,COc1ccc(/C=C/C(=O)NCCN2CCOCC2)cc1OC,> 200
2,COc1ccc(NC(=O)COC(=O)/C=C/c2cc(OC)c(OCc3ccc(Cl)c(Cl)c3)c(OC)c2)cc1,> 200
3,O=C(/C=C/c1ccc(O)c(O)c1)NCCN1CCOCC1,> 200
4,O=C(/C=C/c1ccc(O)c(O)c1)OCCc1ccccc1 [CAFFEIC ACID PHENETHYL ESTER],8.8
5,COc1ccc(NC(=O)COC(=O)/C=C/c2ccc(O)c(O)c2)cc1,> 200
6,COCOc1ccc(/C=C/C(=O)NCCc2c[nH]c3ccccc23)cc1OCOC,> 200

# Tested on: BGC-823
# Test: Cytotoxicity against human BGC823 cells after 72 hrs by MTT assay
# Format: functional, cell-based
# Conditions: BGC-823, 72 h
# Summary of the method: as §1
row,Structure (SMILES),IC50 [µM]
1,COc1ccc(/C=C/C(=O)NCCN2CCOCC2)cc1OC,> 200
2,O=C(/C=C/c1ccc(O)c(O)c1)NCCN1CCOCC1,> 200
3,O=C(/C=C/c1ccc(O)c(O)c1)OCCc1ccccc1 [CAFFEIC ACID PHENETHYL ESTER],19.3
4,COCOc1ccc(/C=C/C(=O)NCCc2c[nH]c3ccccc23)cc1OCOC,143

# Tested on: HL-60
# Test: Cytotoxicity against human HL60 cells after 72 hrs by MTT assay
# Format: functional, cell-based
# Conditions: HL-60, 72 h
# Summary of the method: as §1
row,Structure (SMILES),IC50 [µM]
1,COc1ccc(/C=C/C(=O)NCCN2CCOCC2)cc1OC,> 200
2,COc1ccc(NC(=O)COC(=O)/C=C/c2cc(OC)c(OCc3ccc(Cl)c(Cl)c3)c(OC)c2)cc1,> 200
3,O=C(/C=C/c1ccc(O)c(O)c1)NCCN1CCOCC1,> 200
4,O=C(/C=C/c1ccc(O)c(O)c1)OCCc1ccccc1 [CAFFEIC ACID PHENETHYL ESTER],9.8
5,COc1ccc(NC(=O)COC(=O)/C=C/c2ccc(O)c(O)c2)cc1,72.1
6,COCOc1ccc(/C=C/C(=O)NCCc2c[nH]c3ccccc23)cc1OCOC,> 200

# Tested on: K562
# Test: Cytotoxicity against human K562 cells after 72 hrs by MTT assay
# Format: functional, cell-based
# Conditions: K562, 72 h
# Summary of the method: as §1
row,Structure (SMILES),IC50 [µM]
1,COc1ccc(/C=C/C(=O)NCCN2CCOCC2)cc1OC,> 200
2,COc1ccc(NC(=O)COC(=O)/C=C/c2cc(OC)c(OCc3ccc(Cl)c(Cl)c3)c(OC)c2)cc1,> 200
3,O=C(/C=C/c1ccc(O)c(O)c1)NCCN1CCOCC1,> 200
4,O=C(/C=C/c1ccc(O)c(O)c1)OCCc1ccccc1 [CAFFEIC ACID PHENETHYL ESTER],46
5,COc1ccc(NC(=O)COC(=O)/C=C/c2ccc(O)c(O)c2)cc1,79.1
6,COCOc1ccc(/C=C/C(=O)NCCc2c[nH]c3ccccc23)cc1OCOC,195

# Tested on: KB
# Test: Cytotoxicity against human KB cells after 72 hrs by MTT assay
# Format: functional, cell-based
# Conditions: not given
# Summary of the method: as §1
row,Structure (SMILES),IC50 [µM]
1,COc1ccc(/C=C/C(=O)NCCN2CCOCC2)cc1OC,> 200
2,O=C(/C=C/c1ccc(O)c(O)c1)NCCN1CCOCC1,> 200
3,O=C(/C=C/c1ccc(O)c(O)c1)OCCc1ccccc1 [CAFFEIC ACID PHENETHYL ESTER],45.2
4,COCOc1ccc(/C=C/C(=O)NCCc2c[nH]c3ccccc23)cc1OCOC,> 200

# Tested on: not listed separately
# Test: Cytotoxicity against human HO8910 cells after 72 hrs by MTT assay
# Format: functional, cell-based
# Conditions: HO-8910, 72 h
# Summary of the method: as §1
row,Structure (SMILES),IC50 [µM]
1,COc1ccc(/C=C/C(=O)NCCN2CCOCC2)cc1OC,> 200
2,O=C(/C=C/c1ccc(O)c(O)c1)NCCN1CCOCC1,> 200
3,O=C(/C=C/c1ccc(O)c(O)c1)OCCc1ccccc1 [CAFFEIC ACID PHENETHYL ESTER],25.5
4,COCOc1ccc(/C=C/C(=O)NCCc2c[nH]c3ccccc23)cc1OCOC,> 200

# Tested on: not listed separately
# Test: Cytotoxicity against human ECA109 cells after 72 hrs by MTT assay
# Format: functional, cell-based
# Conditions: ECa-109, 72 h
# Summary of the method: as §1
row,Structure (SMILES),IC50 [µM]
1,COc1ccc(/C=C/C(=O)NCCN2CCOCC2)cc1OC,> 200
2,COc1ccc(NC(=O)COC(=O)/C=C/c2cc(OC)c(OCc3ccc(Cl)c(Cl)c3)c(OC)c2)cc1,> 200
3,O=C(/C=C/c1ccc(O)c(O)c1)NCCN1CCOCC1,> 200
4,O=C(/C=C/c1ccc(O)c(O)c1)OCCc1ccccc1 [CAFFEIC ACID PHENETHYL ESTER],42.6
5,COc1ccc(NC(=O)COC(=O)/C=C/c2ccc(O)c(O)c2)cc1,190
6,COCOc1ccc(/C=C/C(=O)NCCc2c[nH]c3ccccc23)cc1OCOC,154

# Tested on: A549
# Test: Cytotoxicity against human A549 cells after 72 hrs by MTT assay
# Format: functional, cell-based
# Conditions: A549, 72 h
# Summary of the method: as §1
row,Structure (SMILES),IC50 [µM]
1,COc1ccc(/C=C/C(=O)NCCN2CCOCC2)cc1OC,> 200
2,O=C(/C=C/c1ccc(O)c(O)c1)NCCN1CCOCC1,> 200
3,O=C(/C=C/c1ccc(O)c(O)c1)OCCc1ccccc1 [CAFFEIC ACID PHENETHYL ESTER],26.8
4,COCOc1ccc(/C=C/C(=O)NCCc2c[nH]c3ccccc23)cc1OCOC,> 200

# Tested on: not listed separately
# Test: Cytotoxicity against human LS 174T cells after 72 hrs by MTT assay
# Format: functional, cell-based
# Conditions: LS174T
# Summary of the method: as §1
row,Structure (SMILES),IC50 [µM]
1,COc1ccc(/C=C/C(=O)NCCN2CCOCC2)cc1OC,> 200
2,COc1ccc(NC(=O)COC(=O)/C=C/c2cc(OC)c(OCc3ccc(Cl)c(Cl)c3)c(OC)c2)cc1,> 200
3,O=C(/C=C/c1ccc(O)c(O)c1)NCCN1CCOCC1,> 200
4,O=C(/C=C/c1ccc(O)c(O)c1)OCCc1ccccc1 [CAFFEIC ACID PHENETHYL ESTER],9.9
5,COc1ccc(NC(=O)COC(=O)/C=C/c2ccc(O)c(O)c2)cc1,124
6,COCOc1ccc(/C=C/C(=O)NCCc2c[nH]c3ccccc23)cc1OCOC,165

# Tested on: not listed separately
# Test: Cytotoxicity against human Bel7404 cells after 72 hrs by MTT assay
# Format: functional, cell-based
# Conditions: BEL-7404, 72 h
# Summary of the method: as §1
row,Structure (SMILES),IC50 [µM]
1,COc1ccc(/C=C/C(=O)NCCN2CCOCC2)cc1OC,> 200
2,COc1ccc(NC(=O)COC(=O)/C=C/c2cc(OC)c(OCc3ccc(Cl)c(Cl)c3)c(OC)c2)cc1,97.8
3,O=C(/C=C/c1ccc(O)c(O)c1)NCCN1CCOCC1,> 200
4,O=C(/C=C/c1ccc(O)c(O)c1)OCCc1ccccc1 [CAFFEIC ACID PHENETHYL ESTER],14.5
5,COc1ccc(NC(=O)COC(=O)/C=C/c2ccc(O)c(O)c2)cc1,> 200
6,COCOc1ccc(/C=C/C(=O)NCCc2c[nH]c3ccccc23)cc1OCOC,> 200

# Tested on: CNE
# Test: Cytotoxicity against human CNE cells after 72 hrs by MTT assay
# Format: functional, cell-based
# Conditions: not given
# Summary of the method: as §1
row,Structure (SMILES),IC50 [µM]
1,COc1ccc(/C=C/C(=O)NCCN2CCOCC2)cc1OC,> 200
2,COc1ccc(NC(=O)COC(=O)/C=C/c2cc(OC)c(OCc3ccc(Cl)c(Cl)c3)c(OC)c2)cc1,> 200
3,O=C(/C=C/c1ccc(O)c(O)c1)NCCN1CCOCC1,> 200
4,O=C(/C=C/c1ccc(O)c(O)c1)OCCc1ccccc1 [CAFFEIC ACID PHENETHYL ESTER],54
5,COc1ccc(NC(=O)COC(=O)/C=C/c2ccc(O)c(O)c2)cc1,> 200
6,COCOc1ccc(/C=C/C(=O)NCCc2c[nH]c3ccccc23)cc1OCOC,> 200
